High-throughput results as filed in PubChem.
The list is not random: actives were taken first. Their share in the collection is about 2.3%.
SKN-1 inh: suppressors of acrylamide-induced Pgst-4::GFP reporter in worms, primary screen, SKN-1 inhibitor project, whole organism, uHTS, GFP/RFP fluorescence ratio, strain VP596; C. elegans VP596 Pgst-4::GFP/RFP ratio, 24 h; inhibition, % at 21.8 µM; 0.49% of 360,000 active; AID 624304, 2012;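 active = interference check ratio from 0.5 to 1.5 plus GFP to RFP signal ratio inhibition reaching or exceeding a fixed threshold, cut at about 30% in these data, passing the limit was not always enough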
MT1-MMP act inh: blockers of MT1-MMP proenzyme processing, primary screen, HT1080 RFP-PRO-GFP cells, GFP/RFP fluorescence; GFP/RFP ratio fluorescence, overnight; percent of plate control window, DMSO zero; GFP/RFP ratio change, % at 20 µM; 0.061% of 360,000 active; AID 651647, 2012;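 active = GFP/RFP ratio change of at least 30% with cell ATP level not reduced by more than half and red fluorescence within 50% of control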
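Read-out: GFP/RFP fluorescence ratio; Test system: RFP-PRO-GFP reporter HT1080 cells; Compound dosing: single-point 20 µM compound, 1% DMSO; Times: overnight compound exposure at 37 °C.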
ATG4B inhibitor: ATG4B protease inhibitors, primary screen, biochemical, fluorescence, uHTS; Cysteine protease ATG4B (Homo sapiens), Q9Y4P1; ATG4B cleavage of LC3-PLA2, NBD-HPC fluorescence, 1 h; inhibition, % at 8.33 µM; 0.51% of 340,000 active; in the data active = inhibition above about 40%
Target sequence (Q9Y4P1 whole entry, looked up): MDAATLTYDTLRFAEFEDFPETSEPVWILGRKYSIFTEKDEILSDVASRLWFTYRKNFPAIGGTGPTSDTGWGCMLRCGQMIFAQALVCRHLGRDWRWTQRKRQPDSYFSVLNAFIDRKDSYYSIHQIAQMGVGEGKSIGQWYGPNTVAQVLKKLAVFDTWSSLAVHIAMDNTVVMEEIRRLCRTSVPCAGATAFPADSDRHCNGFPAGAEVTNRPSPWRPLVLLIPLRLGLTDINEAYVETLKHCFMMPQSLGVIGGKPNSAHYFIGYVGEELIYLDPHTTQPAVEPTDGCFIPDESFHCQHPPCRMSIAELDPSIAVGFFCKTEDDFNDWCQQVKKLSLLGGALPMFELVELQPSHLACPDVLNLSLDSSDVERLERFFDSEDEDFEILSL
MPTP block: mitochondrial permeability transition pore inhibitors, primary screen, biochemical, isolated mouse mitochondria, absorbance | Ca2+ swelling absorbance, 30 min | inhibition, % at 10 µM | 1.4% of 360,000 active | AID 602449, 2012;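 active = inhibition of 50% or more, scaled per plate between neutral and stimulator controls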;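 note: 0% = DMSO wells given calcium and 100% = 1 mM EGTA wells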
Rh123 counter: fluorescence retest of MPTP screen hits in isolated mitochondria, single concentration | shares compounds with MPTP block | membrane potential, Rhodamine 123 fluorescence | inhibition, % at 10 µM | 78% of 5,000 active | AID 624504, 2012; in the data active = inhibition above about 22%;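 note: 0% = DMSO vehicle and 100% = positive control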
MPTP abs DR: mitochondrial permeability transition pore inhibitors, dose response, biochemical, absorbance, uHTS hits; IC50, µM; 58% of 780 active; shares compounds with MPTP block; isolated mitochondria swelling; in the data active = IC50 below about 20 µM
MPTP cs DR: fluorescent counter-screen in isolated mitochondria, dose response, counter-screen for MPTP inhibitor project, biochemical, fluorescence, uHTS hits | shares compounds with MPTP block | isolated mitochondria counterscreen, fluorescence read-out | IC50, µM | 49% of 780 active; in the data active = IC50 below about 80 µM
Starred values were filed as active, the others as inactive; i = inactive; . = not tested or not shown.

SMILES	SKN-1 inh	MT1-MMP act inh	ATG4B inhibitor	MPTP block	Rh123 counter	others
N#C/C(=C(/O)CN1CCN(c2ccccc2F)CC1)c1nc(-c2ccc(Cl)cc2)cs1	1	19	2	58*	71*
COC(=O)[C@@]12C[C@@H](CC(=O)NCC34CC5CC(CC(C5)C3)C4)C(=O)N(CCc3ccc(OC)c(OC)c3)C1=CCC(C)(C)C2	0	-18	.	-3	.
O=C(Nc1cccc(C(F)(F)F)c1)c1cc(-c2ccc(F)cc2)on1	8	3	-8	67*	16	MPTP abs DR=>100;MPTP cs DR=>80
CC(=O)c1ccc(OCc2ccc(C(=O)c3ccccc3)cc2)cc1	5	-11	3	94*	94*
O=C(CN1c2ccccc2Sc2ccccc21)NNC(=S)Nc1ccc(Cl)cc1Cl	7	6	-6	83*	77*
COC(=O)c1ccc(CN2CCCC(CO)(Cc3ccccc3F)C2)cc1 (stereo unspecified)	15	-1	1	2	.
Cc1c(OCC(=O)OC(C)(C)C)ccc2c3c(c(=O)oc12)CCC3	5	0	4	62*	56*
NC(=O)C(NN=C(c1ccccc1)c1ccccc1)c1ccccc1 (stereo unspecified)	-5	0	.	0	.
O=C(Nc1cc(S(=O)(=O)N2CCCCC2)ccc1Cl)c1ccccc1NS(=O)(=O)c1ccc(F)cc1	-4	-33	-10	97*	60*
CC(Sc1nncs1)C(=O)Nc1ccc(S(=O)(=O)Nc2ncccn2)cc1 (stereo unspecified)	-11	14	-2	-2	.
[O-][n+]1c2c(c3c4non(O)c4ccc31)CCCC2	16	11	3	96*	83*
Cc1cccc(C(=O)Nc2ccccc2C(=O)OCC(=O)Nc2ccc(C#N)cc2)c1	9	2	-3	77*	62*
CC(=O)NC(NC(=S)Nc1ccc(N=Nc2ccccc2)cc1)C(Cl)(Cl)Cl (stereo unspecified)	16	7	-6	94*	62*
O=C(Nc1ccc(Br)cc1)c1cccc(S(=O)(=O)Nc2ccccn2)c1	13	1	-3	0	.
O=C(COC(=O)/C=C/c1ccc(Br)o1)NCCCN1CCCC1=O	0	-1	-5	-5	.
Oc1ccc(Br)cc1-c1cc(-c2ccccc2Cl)[nH]n1	-7	4	22	74*	59*
O=c1cc(C(F)(F)F)[nH]c2ccc(C(F)(F)F)cc12	14	11	-3	61*	82*
CC(C)Oc1cccc(C(=O)Nc2nnc([C@H]3C[C@H](O)[C@@H](CO)O3)s2)c1	16	-3	.	1	.
COc1ccc(C(C)NC(=O)Cc2cccs2)cc1 (stereo unspecified)	-11	1	0	0	.
Cc1cc(C)nc(SCC(=O)Nc2ccc(N3CCOCC3)c(Cl)c2)n1	-1	-1	-9	61*	78*
COc1cccc(CC(=O)NN2C(=O)NC3(CCCCC3)C2=O)c1	7	-2	-2	0	.
CN1CCc2nc(NC(=O)c3cccc(OC(F)F)c3)sc2C1	-6	-1	-7	2	.
CC(=C/c1ccccc1)/C=N/NC(=O)CSc1nc(C)cc(C)n1	-4	1	-16	62*	33*
N#Cc1cccc(Nc2c3c(nc4ccccc24)CCC3)c1	23	0	2	1	.
CCCCc1cc(=O)oc2cc(C)cc(OCC(=O)N3C[C@H]4C[C@@H](C3)c3cccc(=O)n3C4)c12	1	-5	-24	-1	.
SMILES	SKN-1 inh	MT1-MMP act inh	ATG4B inhibitor	MPTP block	Rh123 counter	others
CCC(=O)N1CCc2cc(S(=O)(=O)NCCC(=O)N3CCc4ccccc4C3)ccc21	4	0	-7	76*	61*
Cc1ccc(-n2ncc3c(SCc4cccnc4)ncnc32)c(C)c1	10	-5	-4	88*	82*
CCOc1ccc(CN(C)CC(O)COC(c2ccc(OC)cc2)c2ccc(OC)cc2)cc1 (stereo unspecified)	5	-1	-7	67*	0	MPTP abs DR=15*;MPTP cs DR=48*
COC(=O)c1c(NC(=O)Cc2ccccc2)sc2c1CC(C)(C)NC2(C)C	-4	-4	-5	74*	-3	MPTP abs DR=i;MPTP cs DR=>80
COc1ccc(N2CCC(CNC(=O)Nc3ccc(Cl)cc3)C2)cc1 (stereo unspecified)	17	-1	-7	91*	75*
N#C/C(=N/Nc1ccc(S(=O)(=O)N2CCOCC2)cc1)C(N)=O	-4	0	2	-1	.
CN1/C(=C\C(=O)Nc2cccc(Cl)c2)C(C)(C)c2ccccc21	50*	8	5	104*	82*
COc1ccc(Nc2cc(C)nc(N3CCN(C(=O)c4ccc5c(c4)OCO5)CC3)n2)cc1	4	2	-14	0	.
Cc1c(C(=O)N/N=C/c2cccs2)nnn1-c1nonc1N	-5	1	-2	0	.
NC(=O)/C(=C\c1ccccc1)NC(=O)c1ccc(NC(=O)c2ccccc2)cc1	-9	5	32	1	.
Cc1ccc(-n2[nH]c(C)c(/C=N/Nc3ccc([N+](=O)[O-])cc3[N+](=O)[O-])c2=O)cc1C	6	17	20	115*	61*
Cc1ccccc1Cn1nnc(C(=O)Nc2ccc3c(c2)OCCO3)c1N	6	4	8	-2	.
CCOc1cc(/C=C(\C#N)c2nc3ccccc3[nH]2)ccc1OC(C)C(=O)O (stereo unspecified)	-5	1	6	1	.
Cc1ccc(CNc2nc(C)nc3sc4c(c23)CCC4)cc1	12	-12	36	62*	81*
COc1ccc(S(=O)(=O)NC(=O)C2(C)CCN2C(=O)C2CCCCC2)cc1OC (stereo unspecified)	4	-2	.	0	.
O=C1C(CO)C(CO)C(CO)C1CO (stereo unspecified)	0	-2	-4	-2	.
O=C(N/N=C/c1ccc([N+](=O)[O-])cc1)c1cccc(N2CCCC2=O)c1	10	0	-11	0	.
S=C(Nc1ccc(Cc2ccncc2)cc1)Nc1cccc(Cl)c1	2	-2	8	93*	81*
CN(C)Cc1c(C(=O)N/N=C/c2cccc(OCc3c(F)cccc3Cl)c2)nnn1-c1nonc1N	1	0	8	61*	-3	MPTP abs DR=6.3*;MPTP cs DR=<2.5*
NS(=O)(=O)c1ccc(CCNc2ncnc3sccc23)cc1	2	-4	-14	74*	81*
